Assay results reported in ChEMBL document CHEMBL1130204, “3 alpha-Hydroxy-3 beta-(phenylethynyl)-5 beta-pregnan-20-ones: synthesis and pharmacological activity of neuroactive steroids with high affinity for GABAA receptors” (J Med Chem, 1997).

Assays:
[1] = target: GABA-A receptor; anion channel; test: In vitro inhibition of [35S]TBPS binding to Gamma-aminobutyric acid A receptor in rat brain cortical membranes in the presence of 5 uM GABA (low affinity); assay type: cell membranes, Membrane
Procedure, shortened: (§1)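 Rat cortical P2 membranes washed in 200 mM NaCl/50 mM Na-K phosphate pH 7.4, incubated 90 min at room temperature with 2 nM [35S]TBPS, 5 µM GABA and test drug in DMSO (final 0.5%). Nonspecific binding defined with 2 µM unlabeled TBPS. Filtration, scintillation counting. Fits to one- or two-component, full or partial inhibition models chosen by F-test; IC50 and Imax as mean ± SEM of individual experiments.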

[2] = target: GABA-A receptor; anion channel; test: In vitro inhibition of [35S]TBPS binding to Gamma-aminobutyric acid A receptor in rat brain cortical membranes in the presence of 5 uM GABA (high affinity); assay type: cell membranes, Membrane; procedure, shortened: as §1
Mus musculus = test: Percent of animals (n=8) not exhibiting PTZ-induced ( Pentylentetrazol protection) seizures 10 min following a 10 mg/kg ip dose of steroid.; assay type: functional; conditions: route intraperitoneal
Procedure, shortened: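 Male NSA mice (15-20 g), n = 8. […] Mice watched 30 min for clonic seizure (forelimb clonus ≥3 s). Read-out is the percent of mice protected.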

Rattus norvegicus [3] = species on record: Rattus norvegicus; test: The maximum inhibitory potency was calculated by fitting [35S]TBPS inhibition data to a sigmoid function (rat brain cortical P2 membranes) (high affinity); assay type: functional
Procedure, shortened: (§2)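 Rat cortical P2 membranes, washed in 200 mM NaCl/50 mM Na-K phosphate pH 7.4, incubated 90 min at room temperature with 2 nM [35S]TBPS, 5 µM GABA and test drug in DMSO (final 0.5%). Nonspecific binding taken with 2 µM unlabeled TBPS. Filtration, then scintillation counting. Partial vs full and one- vs two-component models chosen by F-test. IC50 and Imax come from individual experiments, given as mean ± SEM of 3–4.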

Rattus norvegicus [4] = species on record: Rattus norvegicus; test: The maximum inhibitory potency was calculated by fitting [35S]TBPS inhibition data to a sigmoid function (rat brain cortical P2 membranes) (low affinity); assay type: functional; procedure, shortened: as §2

IC50 [1]: 1500 nM
IC50 [2]: 45 nM
SMILES: CC(=O)c1cccc(C#C[C@@]2(O)CC[C@@]3(C)[C@H](CC[C@@H]4[C@@H]3CC[C@]3(C)[C@@H](C(C)=O)CC[C@@H]43)C2)c1
PTZ protection (Mus musculus): 0%
Imax (Rattus norvegicus [3]): 34%
Imax (Rattus norvegicus [4]): 65%
